Assays:
Format in all cases: functional
[1] = system: IGROV-1; test: Cytotoxicity against human IGROV1 cells assessed as cell growth at 10 uM after 48 hrs by SRB assay relative to control; conditions: IGROV-1, 48 h, read-out: Activity
Summary of the method: (§1)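 NCI Developmental Therapeutics Program 60-cell-line screen at a single dose of 10 μM. Cells incubated with compound for 48 h at 37 °C before viability determination.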

[2] = system: HCT-116; test: Cytotoxicity against human HCT116 cells assessed as cell growth at 10 uM after 48 hrs by SRB assay relative to control; conditions: HCT-116, 48 h, read-out: Activity; summary of the method: as §1
[3] = system: DU-145; test: Cytotoxicity against human DU145 cells assessed as cell growth at 10 uM after 48 hrs by SRB assay relative to control; conditions: DU-145, 48 h, read-out: Activity; summary of the method: as §1
[4] = system: SNB-19; test: Cytotoxicity against human SNB19 cells assessed as cell growth at 10 uM after 48 hrs by SRB assay relative to control; conditions: SNB-19, 48 h, read-out: Activity
Summary of the method: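 Single-dose (10 μM) screen run by the NCI Developmental Therapeutics Program on its 60 human cancer cell line panel. Viability was determined after 48 h incubation with the cells at 37 °C.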

[5] = system: CCRF-CEM; test: Cytotoxicity against human CCRF-CEM cells assessed as cell growth at 10 uM after 48 hrs by SRB assay relative to control; conditions: read-out: Activity; summary of the method: as §1
[6] = system: HT-29; test: Cytotoxicity against human HT-29 cells assessed as cell growth at 10 uM after 48 hrs by SRB assay relative to control; conditions: HT-29, 48 h, read-out: Activity; summary of the method: as §1

Compound: CCCCCCCCCCCCCCCC(=O)O[C@@H]1[C@H](OC(=O)CCCCCCCCCCCCCCC)[C@@H](C(=O)N[C@@H](CCCCN)C(=O)OC)O[C@H]1n1cnc2c(=O)[nH]c(NC(=O)C(C)C)nc21.Cl
- growth at 10 µM [1]: 91.8%
- growth at 10 µM [2]: 85.4%
- growth at 10 µM [3]: 107%
- growth at 10 µM [4]: 93.5%
- growth at 10 µM [5]: 86%
- growth at 10 µM [6]: 98.2%

From ChEMBL document CHEMBL2434893, “Synthesis, DNA binding and anti-leukemic activity of an aminoacyl nucleolipid” (Bioorg Med Chem Lett, 2013)
